Results: ChEMBL document CHEMBL1131161 (J Med Chem, 1998)

Assays:
Glucocorticoid receptor [1] = target: T1, Glucocorticoid receptor (Homo sapiens, UniProt P04150); assay: Inhibitory activity (IC50) against human glucocorticoid receptor expressed in CV-1 cells; assay type: cell-based
T1 sequence (P04150 whole entry): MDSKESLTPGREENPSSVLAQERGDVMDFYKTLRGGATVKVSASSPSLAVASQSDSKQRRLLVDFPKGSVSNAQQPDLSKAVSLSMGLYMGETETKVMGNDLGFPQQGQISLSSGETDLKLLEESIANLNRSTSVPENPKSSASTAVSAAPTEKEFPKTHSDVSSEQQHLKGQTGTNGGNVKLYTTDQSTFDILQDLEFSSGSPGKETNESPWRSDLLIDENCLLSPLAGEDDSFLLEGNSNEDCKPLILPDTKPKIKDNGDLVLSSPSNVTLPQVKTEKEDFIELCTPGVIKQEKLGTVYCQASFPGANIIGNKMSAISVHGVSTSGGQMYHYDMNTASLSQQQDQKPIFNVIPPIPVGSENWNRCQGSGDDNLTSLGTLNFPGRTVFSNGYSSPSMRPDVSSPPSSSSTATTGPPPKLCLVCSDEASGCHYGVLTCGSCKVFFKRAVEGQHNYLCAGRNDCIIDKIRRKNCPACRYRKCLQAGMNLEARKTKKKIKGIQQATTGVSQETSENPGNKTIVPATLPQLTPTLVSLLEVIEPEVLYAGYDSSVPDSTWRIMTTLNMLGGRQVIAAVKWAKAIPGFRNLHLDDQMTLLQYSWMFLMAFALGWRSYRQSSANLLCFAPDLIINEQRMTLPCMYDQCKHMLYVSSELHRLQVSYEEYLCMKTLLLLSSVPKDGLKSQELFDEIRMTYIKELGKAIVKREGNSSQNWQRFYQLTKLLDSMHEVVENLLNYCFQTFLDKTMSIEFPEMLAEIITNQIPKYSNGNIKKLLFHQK
Procedure, shortened: (§1)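 Cotransfection assays in CV-1 cells with a luciferase reporter, read as normalized LUC expression. In antagonist mode, the reference agonists were DHT for hAR, dexamethasone for hGR and aldosterone for hMR. Antagonist efficacy was expressed as the percent of maximal inhibition of the agonist. Values are means of at least three separate experiments in triplicate, or of two experiments.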

[2] = target: T2, Mineralocorticoid receptor (Homo sapiens, UniProt P08235); assay: Inhibitory activity (IC50) against human mineralocorticoid receptor expressed in CV-1 cells; assay type: cell-based; procedure, shortened: as §1
T2 sequence (P08235 whole entry): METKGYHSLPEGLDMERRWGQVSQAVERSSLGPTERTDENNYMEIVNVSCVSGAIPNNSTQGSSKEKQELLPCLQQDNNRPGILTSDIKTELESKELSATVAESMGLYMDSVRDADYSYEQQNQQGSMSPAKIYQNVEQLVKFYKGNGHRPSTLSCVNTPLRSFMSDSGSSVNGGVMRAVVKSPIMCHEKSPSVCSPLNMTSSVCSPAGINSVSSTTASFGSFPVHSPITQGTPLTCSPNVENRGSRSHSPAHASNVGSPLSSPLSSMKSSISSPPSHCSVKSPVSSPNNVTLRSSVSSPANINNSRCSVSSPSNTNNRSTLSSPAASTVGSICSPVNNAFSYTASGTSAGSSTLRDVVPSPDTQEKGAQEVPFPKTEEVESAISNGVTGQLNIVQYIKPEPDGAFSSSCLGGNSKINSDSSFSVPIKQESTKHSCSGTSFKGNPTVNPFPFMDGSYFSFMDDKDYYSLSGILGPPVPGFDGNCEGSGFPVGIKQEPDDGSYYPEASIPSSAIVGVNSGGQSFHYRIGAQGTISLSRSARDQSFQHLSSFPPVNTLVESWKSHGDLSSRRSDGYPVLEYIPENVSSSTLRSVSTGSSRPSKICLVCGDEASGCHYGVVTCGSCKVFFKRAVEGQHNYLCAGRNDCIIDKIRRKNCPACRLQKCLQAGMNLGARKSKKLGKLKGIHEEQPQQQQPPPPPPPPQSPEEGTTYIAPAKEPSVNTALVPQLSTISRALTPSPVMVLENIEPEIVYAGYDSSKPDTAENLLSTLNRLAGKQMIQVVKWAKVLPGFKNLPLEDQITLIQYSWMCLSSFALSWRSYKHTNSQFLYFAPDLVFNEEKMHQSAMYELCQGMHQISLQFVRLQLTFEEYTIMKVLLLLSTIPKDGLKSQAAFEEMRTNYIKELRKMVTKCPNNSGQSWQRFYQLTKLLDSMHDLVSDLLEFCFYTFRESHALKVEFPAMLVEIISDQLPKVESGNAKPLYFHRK

Androgen receptor = target: T3, Androgen receptor (Homo sapiens, UniProt P10275)
T3 sequence (P10275 whole entry): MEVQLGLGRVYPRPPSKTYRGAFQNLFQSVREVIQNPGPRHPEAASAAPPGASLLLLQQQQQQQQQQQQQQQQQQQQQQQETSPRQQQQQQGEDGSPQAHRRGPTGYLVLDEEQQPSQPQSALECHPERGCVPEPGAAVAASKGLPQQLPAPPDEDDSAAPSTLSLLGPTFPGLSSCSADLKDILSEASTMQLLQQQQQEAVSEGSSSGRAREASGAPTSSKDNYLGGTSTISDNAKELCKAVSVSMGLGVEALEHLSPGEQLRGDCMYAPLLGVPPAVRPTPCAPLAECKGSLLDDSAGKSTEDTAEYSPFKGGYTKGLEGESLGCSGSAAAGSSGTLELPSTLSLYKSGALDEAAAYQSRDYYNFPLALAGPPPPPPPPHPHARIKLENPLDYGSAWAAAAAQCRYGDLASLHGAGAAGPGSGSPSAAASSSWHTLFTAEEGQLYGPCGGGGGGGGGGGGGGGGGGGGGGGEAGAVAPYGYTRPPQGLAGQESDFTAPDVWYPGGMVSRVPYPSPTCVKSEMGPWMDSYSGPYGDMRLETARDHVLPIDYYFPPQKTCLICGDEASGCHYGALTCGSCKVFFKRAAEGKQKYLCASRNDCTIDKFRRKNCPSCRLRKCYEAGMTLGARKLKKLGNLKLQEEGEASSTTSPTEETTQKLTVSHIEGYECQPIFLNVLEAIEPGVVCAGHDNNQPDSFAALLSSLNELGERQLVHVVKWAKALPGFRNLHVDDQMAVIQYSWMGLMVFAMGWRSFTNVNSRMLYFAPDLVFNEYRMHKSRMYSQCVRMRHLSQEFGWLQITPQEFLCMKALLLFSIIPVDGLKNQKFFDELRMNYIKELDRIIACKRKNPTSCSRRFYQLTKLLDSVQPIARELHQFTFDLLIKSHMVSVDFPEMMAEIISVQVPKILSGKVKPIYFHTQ

Estrogen receptor = Estrogen receptor (Homo sapiens, UniProt Q92731+P03372); settings: cv-1
Glucocorticoid receptor [3] = target: T1, Glucocorticoid receptor; assay: biochemical

| IC50 (Glucocorticoid receptor [1]) [nM] | IC50 [2] [nM] | Ki (Androgen receptor) [nM] | IC50 (Estrogen receptor) [nM] | Ki (Glucocorticoid receptor [3]) [nM] | SMILES |
| --- | --- | --- | --- | --- | --- |
| 371 | > 10000 | 887 | > 10000 | 173 | CC1=CC(C)(C)Nc2ccc3c(c21)/C(=C/c1cc(F)ccc1F)Oc1ccccc1-3 |
| 1650 | > 10000 | > 1000 | > 10000 | 237 | CC1=CC(C)(C)Nc2ccc3c(c21)/C(=C/c1ccc(F)c(F)c1)Oc1ccccc1-3 |

| SMILES | IC50 (Glucocorticoid receptor [1]) [nM] | IC50 [2] [nM] | Ki (Androgen receptor) [nM] | IC50 (Estrogen receptor) [nM] | Ki (Glucocorticoid receptor [3]) [nM] |
| --- | --- | --- | --- | --- | --- |
| CC1=CC(C)(C)Nc2ccc3c(c21)/C(=C/c1ccccc1C)Oc1ccccc1-3 | 1050 | > 10000 | 844 | < 20 | 564 |
